{"data": "Experimental data pooled from the literature", "PLCD1": "1-phosphatidylinositol 4,5-bisphosphate phosphodiesterase delta-1 (PLCD1, Homo sapiens, UniProt P51178)", "CSNK1D": "Casein kinase I isoform delta (CSNK1D, Homo sapiens, UniProt P48730)", "HTR2B": "5-hydroxytryptamine receptor 2B (HTR2B, Homo sapiens, UniProt P41595)", "FLT3 ITD": "Receptor-type tyrosine-protein kinase FLT3 (FLT3, Homo sapiens, UniProt P36888, ITD)", "note": "Compare with care: the assays were run in different laboratories."}
{"Compound": "CCOc1ccc(C(=O)CC(SCc2ccc(Cl)cc2)C(=O)O)cc1 (centres unmarked)", "target": "PLCD1", "effect on": "ligand displacement", "method": "FP", "measurement": "Ki", "result": "780 µM"}
{"Compound": "O=C(NC1CCCCC1)C(=O)c1c[nH]c2ccccc12", "target": "CSNK1D", "effect on": "binding", "method": "SPR", "measurement": "Kd", "result": "5.7 µM"}
{"Compound": "COc1cc2c3c(c1OC)-c1c(OC)ccc(O)c1CC3N(C)CC2 (centres unmarked)", "target": "HTR2B", "effect on": "ligand displacement", "method": "radioligand", "measurement": "Ki", "result": "1.42 µM"}
{"Compound": "O=C(NCC1CC1)c1ccc(-c2nc3ccc4[nH]ncc4c3c3c2CCCC3)cc1", "target": "FLT3 ITD", "effect on": "enzyme activity", "mode": "inhibitor", "measurement": "IC50", "result": "> 1 µM"}
{"Compound": "Oc1ccc(C2CNCCN2)cc1 (centres unmarked)", "target": "CSNK1D", "effect on": "binding", "method": "SPR", "measurement": "Kd", "result": "> 50 µM"}
{"Compound": "O=C(NCCN1CCCCC1)c1ccc(-c2nc3ccc4[nH]ncc4c3c3c2CCCC3)cc1", "target": "FLT3 ITD", "effect on": "enzyme activity", "mode": "inhibitor", "measurement": "IC50", "result": "0.741 µM"}
{"Compound": "COc1cc2c3c(c1OC)-c1c(OC)ccc(N4CCOCC4)c1CC3N(C)CC2 (centres unmarked)", "target": "5-hydroxytryptamine receptor 2C (HTR2C, Homo sapiens, UniProt P28335)", "effect on": "cell-free assay", "method": "radioligand", "measurement": "Ki", "result": "2.71 µM"}
{"Compound": "CN(C)C(=O)c1cc2cnc(Nc3ccc(C(=O)NCCCCCCOc4cccc5c4C(=O)N(C4CCC(=O)NC4=O)C5=O)cc3)nc2n1C1CCCC1 (centres unmarked)", "target": "Aurora kinase C (AURKC, Homo sapiens, UniProt Q9UQB9)", "effect on": "binding", "method": "competition with immobilised ligand", "measurement": "Kd", "result": "< 0.2 µM"}
{"Compound": "Cc1n[nH]c2ccc3nc(-c4ccc(C(=O)NCCN(C)C)cc4F)c4c(c3c12)CCCC4", "target": "Receptor-type tyrosine-protein kinase FLT3 (FLT3, Homo sapiens, UniProt P36888, D835Y)", "effect on": "enzyme activity", "mode": "inhibitor", "measurement": "IC50", "result": "0.005 µM"}
{"Compound": "CCOC(=O)c1cc(-c2ccc(OCC)cc2)oc1-c1ccc(Cl)cc1", "target": "PLCD1", "effect on": "ligand displacement", "method": "FP", "measurement": "Ki", "result": "> 100 µM"}
{"Compound": "CN(C)CCN(C)C(=O)c1ccc(-c2nc3ccc4[nH]ncc4c3c3c2CCCCC3)cn1", "target": "FLT3 ITD", "effect on": "enzyme activity", "mode": "inhibitor", "measurement": "IC50", "result": "> 1 µM"}
{"Compound": "CCOc1ccc(C(=O)CC(SCc2ccc(F)cc2)C(=O)O)cc1 (centres unmarked)", "target": "PLCD1", "effect on": "ligand displacement", "method": "FP", "measurement": "Ki", "result": "> 1000 µM"}
{"Compound": "CN(C)CCNC(=O)c1ccc(-c2nc3ccc4[nH]ncc4c3c3c2CCCCC3)c(F)c1", "target": "Receptor-type tyrosine-protein kinase FLT3 (FLT3, Homo sapiens, UniProt P36888)", "effect on": "enzyme activity", "mode": "inhibitor", "measurement": "IC50", "result": "0.053 µM"}
{"Compound": "CSCC[C@H](NC(C)=O)C(=O)N[C@@H](CC(=O)O)C(=O)N[C@@H](Cc1ccccc1)C(N)=O", "target": "Gastrin/cholecystokinin type B receptor (CCKBR, Homo sapiens, UniProt P32239)", "effect on": "β-arrestin recruitment", "mode": "agonist", "measurement": "EC50", "result": "18.7 µM"}
{"Compound": "COc1cc2c3c(c1OC)-c1c(OC)ccc(-c4ccc(C#N)cc4)c1CC3N(C)CC2 (centres unmarked)", "target": "HTR2B", "effect on": "ligand displacement", "method": "radioligand", "measurement": "Ki", "result": "0.856 µM"}
{"Compound": "COc1ccccc1C(=O)CC(SCc1ccc(Cl)cc1)C(=O)O (centres unmarked)", "target": "PLCD1", "effect on": "ligand displacement", "method": "FP", "measurement": "Ki", "result": "> 1000 µM"}
{"Compound": "CN(C)CCNC(=O)c1ccc(-c2nc3ccc4[nH]ncc4c3c3c2CCCC3)cc1", "target": "Receptor-type tyrosine-protein kinase FLT3 (FLT3, Homo sapiens, UniProt P36888, F691L)", "effect on": "enzyme activity", "mode": "inhibitor", "measurement": "IC50", "result": "0.157 µM"}
{"Compound": "COc1cc(C(C)=O)c(F)cc1O", "target": "CSNK1D", "effect on": "binding", "method": "SPR", "measurement": "Kd", "result": "> 50 µM"}
{"Compound": "CCOc1ccc(C(=O)CC(SCc2ccccc2)C(=O)O)cc1 (centres unmarked)", "target": "PLCD1", "effect on": "ligand displacement", "method": "FP", "measurement": "Ki", "result": "> 1000 µM"}
{"Compound": "COCc1n[nH]c(N)c1-c1ccc(Cl)cc1", "target": "CSNK1D", "effect on": "binding", "method": "SPR", "measurement": "Kd", "result": "> 50 µM"}
{"Compound": "COc1ccc(C(=O)CC(SCc2ccc(Cl)cc2)C(=O)O)cc1 (centres unmarked)", "target": "PLCD1", "effect on": "ligand displacement", "method": "FP", "measurement": "Ki", "result": "> 1000 µM"}
{"Compound": "c1ccc(CNCc2ccc(CN3CCCNCCNCCCNCC3)cc2)nc1", "target": "CSNK1D", "effect on": "binding", "method": "SPR", "measurement": "Kd", "result": "> 50 µM"}
{"Compound": "C#CCOc1cccc(C(=O)CC(SCc2cccc(Br)c2)C(=O)O)c1 (centres unmarked)", "target": "PLCD1", "effect on": "ligand displacement", "method": "FP", "measurement": "Ki", "result": "710 µM"}
{"Compound": "O=c1[nH]c(N2CCCC2)nc2ccccc12", "target": "CSNK1D", "effect on": "binding", "method": "SPR", "measurement": "Kd", "result": "43.8 µM"}
{"Compound": "Cc1n[nH]c2ccc3nc(-c4ccc(C(=O)NCCN(C)C)cc4)c4c(c3c12)CCC(F)(F)C4", "target": "FLT3 ITD", "effect on": "enzyme activity", "mode": "inhibitor", "measurement": "IC50", "result": "0.355 µM"}
{"Compound": "CCn1c2ccccc2c2cc(Nc3ccnc(NCCCN4CCOCC4)n3)ccc21", "target": "CSNK1D", "effect on": "binding", "method": "SPR", "measurement": "Kd", "result": "> 50 µM"}
{"Compound": "Cc1n[nH]c2ccc3nc(-c4ccc(C(=O)NCCN(C)C)cn4)c4c(c3c12)CCCCC4", "target": "FLT3 ITD", "effect on": "enzyme activity", "mode": "inhibitor", "measurement": "IC50", "result": "0.419 µM"}
{"Compound": "CNC(=O)c1ccc(OC)c(Br)c1", "target": "CSNK1D", "effect on": "binding", "method": "SPR", "measurement": "Kd", "result": "> 50 µM"}
{"Compound": "CCOc1cccc(C(=O)CC(SCc2cccc(Br)c2)C(=O)O)c1 (centres unmarked)", "target": "PLCD1", "effect on": "ligand displacement", "method": "FP", "measurement": "Ki", "result": "605 µM"}
